Screening data deposited in PubChem BioAssay by several laboratories.
Hits are enriched below; roughly 1.6% of the tested compounds scored in any of these assays.
Rev-erbA mod = Rev-erb alpha (human) modulation; Rev-erbα–FITC-DNA binding, fluorescence polarization, 90 min; P20393; 370,000 tested, 0.79% active; activity, % at 10 µM; AID 1259318;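 active = activity above about 14%, limit read from the data; passing the limit was not always enough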;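 also: 0% = DMSO wells with 35 nM protein and 100% = DMSO wells with 750 nM protein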
Target sequence (P20393 whole entry, looked up): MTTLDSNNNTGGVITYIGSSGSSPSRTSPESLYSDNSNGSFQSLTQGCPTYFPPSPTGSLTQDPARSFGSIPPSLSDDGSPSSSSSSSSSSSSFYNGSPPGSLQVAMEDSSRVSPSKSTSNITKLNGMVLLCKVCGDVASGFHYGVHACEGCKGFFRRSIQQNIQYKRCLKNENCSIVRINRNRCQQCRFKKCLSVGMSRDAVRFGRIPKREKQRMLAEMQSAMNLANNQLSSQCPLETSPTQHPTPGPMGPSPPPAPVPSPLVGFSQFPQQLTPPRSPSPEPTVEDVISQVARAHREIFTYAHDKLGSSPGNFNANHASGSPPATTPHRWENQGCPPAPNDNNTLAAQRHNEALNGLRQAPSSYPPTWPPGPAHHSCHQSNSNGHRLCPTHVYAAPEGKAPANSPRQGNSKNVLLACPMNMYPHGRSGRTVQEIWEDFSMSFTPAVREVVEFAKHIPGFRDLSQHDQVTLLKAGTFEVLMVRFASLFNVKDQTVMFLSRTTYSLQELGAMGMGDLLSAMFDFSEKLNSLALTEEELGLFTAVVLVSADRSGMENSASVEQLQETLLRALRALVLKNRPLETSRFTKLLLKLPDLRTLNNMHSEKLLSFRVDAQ
NR2E3 ag-1 = activates human photoreceptor nuclear receptor NR2E3 | GST-NR2E3/biotin-RetCOR TR-FRET, 1536-well | inhibition of corepressor binding, % at 4.78 µM | Q9Y5X4 | 320,000 tested, 0.12% active | AID 2300;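 active = percent inhibition above the cutoff of mean plus 3 SD of all tested compounds, set per screening campaign, cut at about 20% in these data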;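 also: 0% = DMSO wells and 100% = biotin wells as full block of FRET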
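Material – GST-tagged NR2E3 plus biotinylated RetCOR corepressor · Quantity – NR2E3 fusion 1.35 nM · Times – 5 h incubation at 4 °C · Medium – pH 7.5 Tris-based buffer · Technique – TR-FRET, Eu(K)-anti-GST donor, streptavidin-D2 acceptor, ex 340, em 617/671 nm · Benchmarks – high control biotin, low control 0.6% DMSO · Format – 1536-well plates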
PG9 Ab binder = small molecules binding HIV-1 gp120 antibody PG9; TR-FRET gp120-PG9 antibody binding; inhibition, % at 6.7 µM; AID 624416; 360,000 tested, 0.43% active; in the data active = inhibition above about 8.5%
PKA-R1A activ = activators of PKA-R1A complex. P00514+P68181. PKA-R1A dissociation, Cy5-IP20 fluorescence polarization; scaled: DMSO 0%, 113 µM cGMP 100%. activation, % at 11.4 µM. 340,000 tested, 0.083% active. AID 504707;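 active = percent activation above the mean of all tested compounds plus 3 SD, cut at about 19% in these data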;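 also: higher means more PKAc released from R1A so a rise in polarization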
PKA-R2B activ = activates the human PKA-R2B holoenzyme complex | 340,000 tested, 0.079% active | AID 504700 | activation, % at 11.4 µM | PKA-R2B holoenzyme dissociation, Cy5-IP20 fluorescence polarization; R2B truncated from residue 108, S112A mutant; 0% DMSO only, 100% 113 µM cGMP;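 active = activation above a cutoff set at the mean over all compounds plus 3 SD, cut at about 18% in these data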;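 also: higher means more holoenzyme dissociation and a rise in polarization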
NR2E3 ag-2 = human photoreceptor-specific nuclear receptor agonism; CHO-S Gal4-NCOR/VP16-NR2E3 two-hybrid, luciferase; Q9Y5X4; 360,000 tested, 0.35% active; AID 602229; inhibition of corepressor binding, % at 3.98 µM;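 active = inhibition above the mean of all tested compounds plus 3 SD, cut at about 70% in these data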;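 also: 0% = DMSO with NR2E3 transfected cells and 100% = cells lacking NR2E3 construct; higher means lower luciferase signal from less NR2E3 corepressor binding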
NR2E3 ag confirm = NR2E3 agonism confirmed in two-hybrid assay; 2,300 tested, 51% active; inhibition, % at 3.98 µM; shares compounds with NR2E3 ag-2; CHO-S mammalian two-hybrid NR2E3-NCOR, luciferase luminescence;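 active = average inhibition above a cutoff equal to the mean inhibition of all tested compounds plus one SD, cut at about 70% in these data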;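 also: 0% = DMSO in NR2E3 cells and 100% = DMSO in cells lacking NR2E3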
VP16 counter = GAL4-VP16 reporter inhibition in NR2E3 agonist counterscreen | shares compounds with NR2E3 ag-2 | CHO-S GAL4-VP16 luciferase reporter, luminescence | inhibition, % at 3.98 µM | 2,300 tested, 29% active | AID 624379;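 active = mean inhibition above a cutoff equal to the average over all tested compounds plus one standard deviation, cut at about 70% in these data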;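 also: luciferase from a UAS reporter driven by GAL4-VP16 transactivation; 0% = DMSO with VP16-transfected cells and 100% = DMSO with cells lacking VP16; higher means less reporter light so more repression of VP16 activity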
An asterisk follows results filed as active; nt = not tested or not shown.

SMILES	Rev-erbA mod	NR2E3 ag-1	PG9 Ab binder	PKA-R1A activ	PKA-R2B activ	NR2E3 ag-2	NR2E3 ag confirm	VP16 counter
CC(CC(c1ccccc1)c1ccccc1)NC(C)(C)C (configuration not stated)	-3.4	nt	nt	nt	nt	nt	nt	nt
O=C(Nc1ccc2c(c1)OCO2)O[C@@H]1CC[C@@]23CCCN2C(=O)CCC[C@H]3C1	-3.9	nt	nt	nt	nt	nt	nt	nt
COc1ccccc1N(Cc1ccccc1)S(=O)(=O)c1cccc(C(=O)Nc2ccc(C)cn2)c1	-1.4	-1.4	0.2	1.3	8.7	56.6	-0.4	3.7
CCN(CC(=O)NCc1ccc(Cl)cc1)C(=O)c1cnc(Cl)c(Cl)c1	-0.4	2.7	-0.5	8.9	-1.0	0.1	nt	nt
Cc1nc2ccccc2n1Cc1ccc(Br)cc1	6.0	3.7	0.3	5.6	3.8	84.2*	94.1*	85.3*
N#Cc1ccccc1NC(=O)COC(=O)c1ccc2c(c1)OCCO2	-3.5	-4.7	3.9	0.1	4.8	1.1	nt	nt
CCOc1ccc2[nH]c3c(N4CCN(c5ccccn5)CC4)ncnc3c2c1	-0.6	2.8	-1.2	4.5	3.4	12.0	nt	nt
COc1ccccc1CNc1nc(Nc2ccccc2OC)c2sccc2n1	nt	nt	nt	nt	nt	56.6	53.9	42.9
CCn1c(SCC(=O)NNC(=O)c2ccc(C)cc2)nnc1-c1ccncc1	2.5	0.0	-1.1	-0.2	-0.2	-0.7	nt	nt
O=C(NNc1ccccc1)C(=O)NNc1ccccc1	5.0	nt	0.1	-3.8	-2.6	52.6	51.8	9.2
CC(=O)c1cn(CC(=O)Nc2ccc(C)cc2C)c2ccccc12	1.4	4.3	1.5	-2.6	2.1	53.7	76.9*	48.9
CC(C)(C)c1ccc(S(=O)(=O)N2CCC(c3cn4ccccc4n3)CC2)cc1	4.7	nt	nt	nt	nt	nt	nt	nt
CC1=C(C(=O)NC2CCCc3c2cnn3-c2ccc(F)cc2F)OCCO1 (configuration not stated)	6.0	3.2	-1.7	-2.8	-2.1	65.8	28.0	33.4
CC[C@H](C)[C@@H]1NC(=O)[C@@H](CC(C)C)NC(=O)[C@H](C(C)C)NC(=O)[C@H]2CSSC[C@H](NC1=O)C(=O)N2	4.2	nt	-4.5	nt	nt	101.9*	100.0*	98.1*
COc1ccc2cc(S(=O)(=O)NCc3cccnc3)ccc2c1	7.4	3.9	2.1	-1.5	-5.4	57.1	25.8	37.8
Cc1ccc(S(=O)(=O)N2CCOCC2)cc1C(=O)Nc1ccc(N2CCCCCC2)cc1	-3.1	nt	-4.2	-6.8	-5.6	69.2	50.4	47.4
CCc1ccc(/C=C/C(=O)NC2=NCCS2)cc1	-0.9	nt	nt	nt	nt	nt	nt	nt
O=C(CCl)Nc1c(C(=O)Nc2ccc3c(c2)OCCO3)oc2ccccc12	4.1	2.3	-1.1	-7.8	3.3	50.6	-100.5	-8.3
COc1ccccc1CNc1nc(Nc2ccc(C)cc2C)c2sccc2n1	2.6	nt	-2.2	nt	nt	58.6	65.5	52.2
COC(=O)C1=C(C)N(Cc2cccc(C(F)(F)F)c2)C(=NCC2CC2)NC1c1cccc(Cl)c1 (configuration not stated)	-0.1	nt	2.2	nt	nt	nt	nt	nt
Oc1ccc(Cl)cc1Sc1cc(Cl)ccc1O	-8.3	nt	-1.6	-11.3	-3.2	60.8	100.2*	66.1
C[N@+]12CCCC[C@@H]1CCC(=C(c1cccs1)c1cccs1)C2	0.3	nt	nt	nt	nt	nt	nt	nt
O=C(O)C1C2C=CC(C2)C1C(=O)Nc1ccc2c(c1)OCCO2 (configuration not stated)	nt	0.1	nt	-0.7	-7.8	62.6	22.0	-2.8
CC(OP(=O)(O)C(NC(=O)[C@H](Cc1ccc(O)cc1)NC(=O)OC(C)(C)C)C(C)C)C(=O)O (some centres not stated)	2.1	nt	nt	nt	nt	nt	nt	nt
COC(=O)[C@]12C[C@H](CC(=O)NCCCCc3ccccc3)C(=O)N(Cc3ccco3)C1=C[C@H](C(C)(C)C)O[C@@H]2C	-5.2	nt	nt	nt	nt	nt	nt	nt
SMILES	Rev-erbA mod	NR2E3 ag-1	PG9 Ab binder	PKA-R1A activ	PKA-R2B activ	NR2E3 ag-2	NR2E3 ag confirm	VP16 counter
COc1ccc(-c2nsc3c(N4CCCCC4C)ncnc23)cc1 (configuration not stated)	5.3	6.0	1.3	3.2	-3.0	93.6*	84.2*	71.6*
Cc1cccc(NC(=O)Nc2c(-c3ccc(C(F)(F)F)cc3)nc3ncccn23)c1	-3.6	nt	nt	nt	nt	nt	nt	nt
Cc1cc(NC(=O)COc2cc(F)cc(F)c2)n(-c2ccccc2)n1	1.1	nt	nt	nt	nt	nt	nt	nt
COCc1[nH]nc2c1C(c1ccccc1)NC2=O (configuration not stated)	4.6	nt	-0.1	nt	nt	nt	nt	nt
Cc1nc2ccc(NS(=O)(=O)c3ccc4c(c3)OCCO4)cc2s1	7.3	-4.2	1.6	-5.9	0.2	94.2*	97.3*	91.1*
c1ccc(CNc2ncnc3sccc23)cc1	2.6	-2.6	1.1	-3.4	12.0	91.3*	79.6*	53.4
Cc1nn(C(C)(C)C)c(C)c1/C=N/OC(=O)Nc1ccc(Cl)c(Cl)c1	-3.0	-1.9	0.1	-11.2	3.8	91.8*	36.0	95.7*
CC1=Nc2ccccc2/C1=C/c1sc(=N)n(-c2nccs2)c1O	nt	3.2	nt	-11.7	2.9	75.8*	66.7	30.8
CCC1Sc2ccc(S(=O)(=O)Nc3ccc(OC)cc3)cc2NC1=O (configuration not stated)	-1.8	3.5	-1.0	7.7	6.3	60.1	44.5	51.9
CC1(Cc2ccc(OC(F)(F)F)cc2)C(=O)Nc2ccc(S(=O)(=O)NC3CCCCC3)cc21 (configuration not stated)	2.8	nt	-0.9	nt	nt	85.1*	50.9	23.0
O[C@H](COc1cccc(Cl)c1)CN1CCC(C(O)(c2ccccc2)c2ccccc2)CC1	5.0	nt	nt	nt	nt	nt	nt	nt
Cc1ccc(C)c(NC(=S)NCC(c2ccccc2)N(C)C)c1 (configuration not stated)	1.2	-2.0	0.1	5.7	-7.7	58.4	-14.0	-0.8
O=c1[nH]nnc2c1ncn2C1OC(CO)C(O)C1O (configuration not stated)	0.4	nt	2.6	nt	nt	68.0	59.4	50.3
COc1ccc(-c2nc(NC(=O)c3ccc(OCC(=O)N4CCOCC4)c(OC)c3)sc2C)cc1	-0.8	6.8	-0.6	0.6	-2.3	12.1	nt	nt
Cc1cc(C(=O)COC(=O)c2ccc(O)cc2O)c(C)n1-c1ccc(OC(F)F)cc1	3.2	nt	-0.9	1.1	-3.9	54.8	3.1	25.0
Cc1cc(C)c(C(=O)/C=C/c2cccc3ccccc23)c(=O)[nH]1	-0.8	-1.4	-0.7	-2.5	-7.2	62.8	13.8	30.6
CCn1ncc(/C=C/C(=O)Nc2c(C)nn(Cc3ccc(Cl)cc3Cl)c2C)c1C	2.3	-3.1	-0.5	-3.3	-12.9	50.2	32.0	40.3
